Calls of active or inactive are those of the source. No cut-off for these calls is given here.
Tests used:
[1] = system: HUVEC; assay: Antiangiogenic activity in HUVEC assessed as induction of irregular stress fiber formation at 12.5 uM after overnight incubation by FITC-conjugated phalloidin staining based confocal microscopic analysis; format: functional, cell-based; conditions: Homo sapiens
How it was run: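 HUVECs grown to 70% confluency on coverslips and treated with bile acids overnight. Fixed in 4% paraformaldehyde for 5 min and blocked with 1% BSA/0.1% Triton X-100 for 2 h. Stained with anti-VE-cadherin (1:200, 4 °C overnight) plus Alexa-488 secondary, FITC-phalloidin (1:100) for F-actin, and DAPI. Confocal imaging; repeated twice.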

[2] = system: HUVEC; assay: Decrease in VEGFR2 m-RNA expression in HUVEC at 12.5 uM after 12 to 24 hrs by RT-qPCR analysis relative to control; format: functional, Homo sapiens
How it was run: (§1)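 HUVECs treated with 12.5 μM bile acid or DMSO for 12 and 24 h. Total RNA extracted and 1 μg reverse-transcribed. SYBR-green qPCR for VEGFR1/VEGFR2: 95 °C 10 min, then 40 cycles of 95 °C 5 s / 60 °C 30 s. ΔΔCT normalised to GAPDH and expressed as fold change over control; repeated twice.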

[3] = system: HUVEC; assay: Antiangiogenic activity in HUVEC assessed as decrease in tube length at 12.5 uM after overnight incubation by inverted microscopic analysis; format: functional, cell-based; conditions: Homo sapiens
How it was run: (§2)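 Wells coated with Matigel:plain EBM-2 (1:1). HUVECs added at 2 × 10⁵ cells/well with bile acid (12.5 or 25 μM) or vehicle and left overnight. Bright-field images at 10× from five fields per well; nodes and tube lengths counted. Triplicate, three independent experiments; one-way ANOVA with Dunnett's test.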

[4] = system: HUVEC; assay: Antiangiogenic activity in HUVEC assessed as inhibition of endothelial tube formation at 12.5 to 25 uM after overnight incubation by inverted microscopic analysis; format: functional, cell-based; conditions: Homo sapiens; how it was run: as §2
[5] = species on record: Danio rerio; assay: Toxicity in Tg(fli:eGFP) zebrafish embryo assessed as embryo death at 3 uM after 72 hrs post fertilization by fluorescence microscopic analysis; format: organism-based; conditions: in vivo
[6] = system: HUVEC; assay: Cytotoxicity against HUVEC assessed as cell death at 100 uM after 24 hrs by MTT assay relative to control; format: cell-based; conditions: human
How it was run: (§3)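 HUVECs (passages 2–5, complete EBM-2) seeded at 5 × 10³ cells/well and left 24 h to adhere. Serum-starved 4 h, then exposed to bile acids (serial dilutions, 100 to 6.25 μM) in complete medium for 24 h. MTT added for 4 h at 37 °C, formazan dissolved in DMSO, absorbance read at 550 nm. Run in triplicate; three independent experiments.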

[7] = species on record: Danio rerio; assay: Toxicity in zebrafish embryo assessed as reduction in embryo survival at 3.25 uM; format: organism-based; conditions: in vivo
[8] = system: HUVEC; assay: Antimigratory activity in HUVEC assessed as reduction in wound healing at 12.5 uM after 18 to 24 hrs by phase contrast microscopic analysis; format: functional, cell-based; conditions: Homo sapiens
How it was run: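 HUVECs grown to a confluent monolayer in 12-well plates and serum-deprived overnight. Scratched with a p200 tip, washed with DPBS, then given complete EBM-2 with 12.5 μM bile acid or DMSO vehicle. Imaged from a marked reference point at 0 h and after 18–24 h (phase contrast, 10×); percentage of migrated cells versus control. Triplicate; Dunnett's test.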

[9] = system: HUVEC; assay: Cytotoxicity against HUVEC assessed as reduction in cell death up to 12.5 uM after 24 hrs by MTT assay; format: cell-based; conditions: human; how it was run: as §3
[10] = system: HUVEC; assay: Antiangiogenic activity in HUVEC assessed as decrease in number of nodes at 12.5 uM after overnight incubation by inverted microscopic analysis; format: functional, cell-based; conditions: Homo sapiens; how it was run: as §2
[11] = system: HUVEC; assay: Cytotoxicity against HUVEC assessed as cell death after 24 hrs by MTT assay relative to control; conditions: human
[12] = system: HUVEC; assay: Decrease in VEGFR1 m-RNA expression in HUVEC at 12.5 uM after 12 to 24 hrs by RT-qPCR analysis relative to control; format: functional, Homo sapiens; how it was run: as §1
[13] = system: HUVEC; assay: Cytotoxicity against HUVEC assessed as reduction in cell viability at >25 uM after 24 hrs by MTT assay; format: cell-based; conditions: human; how it was run: as §3
[14] = system: HUVEC; assay: Antiangiogenic activity in HUVEC assessed as inhibition of endothelial tube formation at 25 uM after overnight incubation by inverted microscopic analysis; format: functional, cell-based; conditions: Homo sapiens
How it was run: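 HUVECs at passages 2–5 were seeded at 2 × 10^5 cells per well on a gelled basement membrane matrix, made as Matrigel mixed 1:1 with plain EBM-2. Bile acids were added at 12.5 and 25 μM, with DMSO as vehicle control, and cells were treated overnight. Bright-field images were taken at 10× from five fields per well. Nodes and tube lengths were quantified. Runs were in triplicate; statistics by one-way ANOVA (Dunnett).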

[15] = species on record: Danio rerio; assay: Toxicity in zebrafish embryo assessed as reduction in embryo survival up to 50 uM; format: organism-based; conditions: in vivo
[16] = species on record: Danio rerio; assay: Antiangiogenic activity in Tg(fli:eGFP) zebrafish embryo assessed as effect on phynotypic changes at 6.25 to 12.5 uM after 72 hrs post fertilization by fluorescence microscopic analysis; format: functional, organism-based
How it was run: (§4)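 Tg(fli1:eGFP) zebrafish embryos were selected at 48 hpf, 20–25 per well, and exposed to bile acids at 6.25, 12.5 and 25 μM in embryo water from DMSO stocks. Vehicle was 0.1% DMSO. At 72 hpf the solutions were replaced with fresh embryo water. Embryos were anesthetized with tricaine and imaged by stereo and fluorescence microscopy for sub-intestinal vessel sprouting and branching. Two experiments, 50 embryos per group.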

[17] = system: HUVEC; assay: Cytotoxicity against HUVEC assessed as reduction in cell viability at 6.25 to 100 uM after 24 hrs by MTT assay; format: cell-based; conditions: human
How it was run: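 HUVECs at passages 2–5 were seeded at 5 × 10^3 cells per well in complete EBM-2 and allowed to adhere for 24 h. They were serum-starved 4 h, then given serially diluted bile acids (100 to 6.25 μM) in complete medium for 24 h. MTT was added for 4 h at 37 °C. Formazan was dissolved in DMSO and absorbance read at 550 nm. Three independent experiments.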

[18] = species on record: Danio rerio; assay: Toxicity in Tg(fli:eGFP) zebrafish embryo assessed as embryo death at 25 uM after 72 hrs post fertilization by fluorescence microscopic analysis; format: organism-based; conditions: in vivo
How it was run: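 Tg(fli1:eGFP) embryos selected at 48 hpf, 20–25 per well, raised at 28.5 °C. Bile acids (DMSO stock, diluted in embryo water) given at 6.25, 12.5 or 25 μM; 0.1% DMSO as vehicle control. Solutions replaced with fresh water at 72 hpf, embryos anaesthetised with tricaine and sub-intestinal vessels imaged by fluorescence. Scored as percentage of embryos; two experiments, 50 embryos/group.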

[19] = species on record: Danio rerio; assay: Antiangiogenic activity in Tg(fli:eGFP) zebrafish embryo assessed as vascular modification by measuring formation of irregular pattern of branches at 12.5 uM after 72 hrs post fertilization by fluorescence microscopic analysis; format: functional, organism-based; how it was run: as §4
[20] = species on record: Danio rerio; assay: Pro-angiogenic activity in Tg(fli:eGFP) zebrafish embryo assessed as thickening of vessels at 6.25 uM after 72 hrs post fertilization by fluorescence microscopic analysis; format: functional, organism-based; how it was run: as §4
[21] = species on record: Danio rerio; assay: Pro-angiogenic activity in Tg(fli:eGFP) zebrafish embryo assessed as sprouting of vessels at 6.25 uM after 72 hrs post fertilization by fluorescence microscopic analysis; format: functional, organism-based; how it was run: as §4
[22] = species on record: Danio rerio; assay: Antiangiogenic activity in Tg(fli:eGFP) zebrafish embryo assessed as abnormality in vasculature in developing embryos at 25 uM after 72 hrs post fertilization by fluorescence microscopic analysis; format: functional, organism-based; conditions: 12.5 uM, in the assay text read “12.5 uM” for “25 uM”; how it was run: as §4

C[C@H](CCC(=O)O)[C@H]1CC[C@H]2[C@@H]3CC[C@@H]4C[C@H](O)CC[C@]4(C)[C@H]3CC[C@]12C [LITHOCHOLIC ACID]
Activity [1]: Active | fold change (FC) [2]: 2 | Activity [3]: Active | Activity [4]: Active | Activity [5]: Toxic | Activity [6]: 75% | Activity [7]: Toxic | Activity [8]: Active | Activity [9]: Non-Toxic | Activity [10]: Active | Activity [11]: Toxic | fold change (FC) [12]: 2 | Activity [13]: Toxic

C[C@H](CCC(=O)O)[C@H]1CC[C@H]2[C@@H]3[C@H](O)C[C@@H]4C[C@H](O)CC[C@]4(C)[C@H]3C[C@H](O)[C@]12C [CHOLIC ACID]
Activity [14]: Active | Activity [15]: Non-Toxic | Activity [16]: inactive | Activity [17]: Non-Toxic | Activity [9]: Non-Toxic

C[C@H](CCC(=O)O)[C@H]1CC[C@H]2[C@@H]3CC[C@@H]4C[C@H](O)CC[C@]4(C)[C@H]3C[C@H](O)[C@]12C [DEOXYCHOLIC ACID]
Activity [14]: Active | Activity [15]: Non-Toxic | Activity [18]: Toxic | Activity [19]: Active | Activity [17]: Non-Toxic | Activity [20]: Active | Activity [21]: Active | Activity [9]: Non-Toxic | Activity [22]: Active

Source: ChEMBL document CHEMBL4257469, “Deciphering the role of hydrophobic and hydrophilic bile acids in angiogenesis using in vitro and in vivo model systems” (Medchemcomm, 2017)
